Test results published in ChEMBL document CHEMBL5233289, “Synthesis of Quinoline and Dihydroquinoline Embelin Derivatives as Cardioprotective Agents” (J Nat Prod, 2023).
Calls of active or inactive are those of the source. No cut-off for these calls is given here.

What was measured:
[1] = system: MCF7; experiment: Antagonizing activity against doxorubicin-induced antitumor activity in human MCF7 cells assessed as cell viability at 20 uM incubated for 24 hrs in presence of doxorubicin by MTT assay; type: toxicity, cell-based; conditions: mcf7, 24 h
How it was run: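 MCF-7 human breast cancer cells in DMEM with 10% FBS, 37 °C, 5% CO2. They were co-treated with compound (20 μM) plus DOX (1 μM) for 24 h. Viability was read by MTT: 1 h at 37 °C, formazan in DMSO, A540. Mean ± SD, n = 3.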

[2] = system: H9c2; experiment: Induction of oxidative stress in rat H9c2 cells assessed as increase in intracellular ROS level at 20 uM incubated for 24 hrs by DCFH-DA staining based fluorometric analysis; type: toxicity, cell-based; conditions: h9c2, 24 h
How it was run: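 Intracellular ROS in H9c2 cells. Cells were treated with compound (20 μM) alone or with DOX (1 μM) over 24 h, with NAC (1 mM) as ROS inhibitor. They were then loaded with 10 μM DCFH-DA for 30 min at 37 °C in the dark. Fluorescence was read at 485/550 nm. Mean ± SD, n = 3.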

[3] = target: Mitogen-activated protein kinase 1 and 3 (ERK2 and ERK1) (Rattus norvegicus) (UniProt P63086+P21708); experiment: Inhibition of doxorubicin-induced ERK1/2 activation in rat H9c2 cells assessed as reduction in ERK1/2 phosphorylation at 20 uM in presence of doxorubicin by immunoblot analysis; type: cell-based
How it was run: (§1)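 H9c2 cell lysates after DOX (1 μM) alone or with derivative (20 μM) were run on SDS-PAGE and transferred to PVDF. Blots were probed for pAkt, Akt, pERK1/2, ERK1/2, Bax and Bcl-2, with β-actin as loading control. Detection used HRP secondary (2 h) and ECL, with densitometric quantification. Mean ± SD, n = 3.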

[4] = system: H9c2; experiment: Activation of Akt in rat H9c2 cells assessed as increase in Akt phosphorylation at 20 uM in presence of doxorubicin by immunoblot analysis; type: cell-based; conditions: filed as activator; how it was run: as §1
[5] = system: H9c2; experiment: Cardioprotective activity against doxorubicin-treated rat H9c2 cells assessed as decrease in Bax protein expression at 20 uM in presence of doxorubicin by immunoblot analysis; type: functional, cell-based; how it was run: as §1
[6] = system: H9c2; experiment: Cardioprotective activity against doxorubicin-treated rat H9c2 cells assessed as increase in Bcl2 protein expression at 20 uM in presence of doxorubicin by immunoblot analysis; type: functional, cell-based; how it was run: as §1
[7] = system: H9c2; experiment: Antioxidant activity against rat H9c2 cells assessed as reduction in doxorubicin-induced oxidative stress by measuring reduction in intracellular ROS level at 20 uM incubated for 24 hrs by DCFH-DA staining based fluorometric analysis
[8] = system: H9c2; experiment: Antioxidant activity against rat H9c2 cells assessed as reduction in doxorubicin-induced oxidative stress by measuring reduction in intracellular ROS level at 1 mM incubated for 24 hrs by DCFH-DA staining based fluorometric analysis
[9] = Cytotoxicity against mouse J774.A1 cells assessed as cell viability at 10 uM incubated for 24 hrs by MTT assay (reference value: 100%); type: toxicity, cell-based; conditions: read-out: Activity
How it was run: (§2)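 J774A.1 murine macrophages or H9c2 rat cardiomyocytes, grown in DMEM with 10% FBS and 1% pen/strep, were seeded for 24 h and then incubated with compound alone for 24 h. MTT reagent was added for 1 h at 37 °C, formazan dissolved in DMSO, absorbance at 540 nm. Results relative to untreated cells, mean ± SD, n = 3.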

[10] = Cytotoxicity against mouse J774.A1 cells assessed as cell viability at 20 uM incubated for 24 hrs by MTT assay (reference value: 100%); type: toxicity, cell-based; conditions: read-out: Activity; how it was run: as §2
[11] = Cytotoxicity against rat H9c2 cells assessed as cell viability at 10 uM incubated for 24 hrs by MTT assay (reference value: 100%); type: toxicity, cell-based; conditions: read-out: Activity; how it was run: as §2
[12] = Cytotoxicity against rat H9c2 cells assessed as cell viability at 20 uM incubated for 24 hrs by MTT assay (reference value: 100%); type: toxicity, cell-based; conditions: read-out: Activity; how it was run: as §2
[13] = system: H9c2; experiment: Cardioprotective activity against rat H9c2 cells assessed as reduction in doxorubicin-induced cardiotoxicity by measuring cell viability at 20 uM incubated for 24 hrs in presence of doxorubicin by MTT assay; type: functional
How it was run: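 H9c2 rat cardiomyocytes in DMEM with 10% FBS, seeded for 24 h, then co-treated with compound (20 μM) and DOX (1 μM) for 24 h. MTT added for 1 h at 37 °C, formazan dissolved in DMSO, absorbance read at 540 nm. DOX alone served as positive control. Mean ± SD, n = 3.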

Sequence of Mitogen-activated protein kinase 1 and 3 (ERK2 and ERK1) (Rattus norvegicus) (P21708 whole entry, looked up): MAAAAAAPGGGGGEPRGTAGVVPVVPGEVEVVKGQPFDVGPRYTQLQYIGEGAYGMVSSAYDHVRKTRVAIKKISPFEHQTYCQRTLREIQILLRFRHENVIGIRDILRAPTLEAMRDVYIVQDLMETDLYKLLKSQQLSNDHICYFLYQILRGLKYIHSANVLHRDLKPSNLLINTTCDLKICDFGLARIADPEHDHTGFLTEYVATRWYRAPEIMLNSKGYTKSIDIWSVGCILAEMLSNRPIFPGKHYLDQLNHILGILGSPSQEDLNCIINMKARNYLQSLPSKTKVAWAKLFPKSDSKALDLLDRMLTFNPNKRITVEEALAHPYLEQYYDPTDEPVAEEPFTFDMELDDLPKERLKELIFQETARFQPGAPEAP
Sequence of Mitogen-activated protein kinase 1 and 3 (ERK2 and ERK1) (Rattus norvegicus) (P63086 whole entry, looked up): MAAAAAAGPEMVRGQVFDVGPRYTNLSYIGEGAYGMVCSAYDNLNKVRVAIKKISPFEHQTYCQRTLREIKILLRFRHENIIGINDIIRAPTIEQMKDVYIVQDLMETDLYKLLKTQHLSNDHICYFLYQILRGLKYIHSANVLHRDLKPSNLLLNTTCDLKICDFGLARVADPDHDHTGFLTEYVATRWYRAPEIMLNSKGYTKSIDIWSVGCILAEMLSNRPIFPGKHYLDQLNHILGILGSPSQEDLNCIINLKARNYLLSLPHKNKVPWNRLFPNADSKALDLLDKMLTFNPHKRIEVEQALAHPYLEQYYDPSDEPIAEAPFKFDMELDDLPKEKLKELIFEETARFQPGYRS

Compound | inhibition [3] | Activity [1] | Activity [2] | Activity [4] | Activity [5] | Activity [6] | Activity [7] | Activity [8] | viability at 24 h, 10 µM [9] | viability at 24 h, 20 µM [10] | viability at 24 h, 10 µM [11] | viability at 24 h, 20 µM [12] | Activity [13]
CCCCCCCCCCCC1=C(O)C(=O)c2c(nc3ccccc3c2-c2ccc([N+](=O)[O-])cc2)C1=O | Active | Non-Toxic | Non-Toxic | Active | Active | Active | Active |  |  |  |  |  | 
CC(=O)N[C@@H](CS)C(=O)O |  |  |  |  |  |  |  | Active |  |  |  |  | 
CCCCCCCCCCCC1=C(O)C(=O)c2c(nc3ccccc3c2-c2ccc(F)cc2)C1=O |  | Toxic |  |  |  |  |  |  |  |  |  |  | 81.4%

The next lines start with results.

inhibition [3] | Compound | Activity [1] | Activity [2] | Activity [4] | Activity [5] | Activity [6] | Activity [7] | Activity [8] | viability at 24 h, 10 µM [9] | viability at 24 h, 20 µM [10] | viability at 24 h, 10 µM [11] | viability at 24 h, 20 µM [12] | Activity [13]
Active | CCCCCCCCCCCC1=C(O)C(=O)C2=C(Nc3ccccc3C2c2ccc(C)c(C)c2)C1=O (stereo not given) | Non-Toxic | Non-Toxic | Active | Active | Active | Active |  |  |  |  |  | 
Active | CCCCCCCCCCCC1=C(O)C(=O)c2c(nc3ccc(OC)cc3c2-c2ccc([N+](=O)[O-])cc2)C1=O | Non-Toxic | Non-Toxic | Active | Active | Active | Active |  | 81.9% | 76.3% | 99.2% | 94.4% | 84.3%
Active | CCCCCCCCCCCC1=C(O)C(=O)c2c(nc3ccccc3c2-c2ccc(Br)cc2)C1=O | Non-Toxic | Non-Toxic | Active | Active | Active | Active |  |  |  |  |  | 83.4%
Active | CCCCCCCCCCCC1=C(O)C(=O)c2c(nc3ccc(Br)cc3c2-c2ccc([N+](=O)[O-])cc2)C1=O | Non-Toxic | Non-Toxic | Active | Active | Active | Active |  |  |  |  |  | 91.2%
